≈ marks a conversion by molar mass, not a printed value. Calls of active or inactive are those of the source. No cut-off for these calls is given here. Bridge positions count the residues as written; N and C are the ends. Square brackets hold non-standard residues; d marks the D form. Peptide text beside a SMILES is read from it. * marks the point of attachment. Tetradecenoyl(2E,13-Me) = CC(C)CCCCCCCCC/C=C/C(=O)*; d(aThr) = C[C@@H](O)[C@@H](N)C(=O)O; dPip = O=C(O)[C@H]1CCCCN1; Dap = NC[C@H](N)C(=O)O
Experiments:
Staphylococcus simulans [1] = assay: Antibacterial activity against Staphylococcus simulans 22 assessed as inhibition of bacterial growth incubated for 16 hrs in presence of UDP-GlcNAc by broth microdilution assay; format: functional, organism-based
How it was run: (§1)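 The antibiotic was pre-incubated with the cell wall precursor (e.g. UDP-GlcNAc, C55-PP, C55-P) before being given to the bacteria, with vancomycin as positive control.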

Staphylococcus simulans [2] = assay: Antibacterial activity against Staphylococcus simulans 22 assessed as inhibition of bacterial growth incubated for 16 hrs in presence of C55-P by broth microdilution assay; format: functional, organism-based; how it was run: as §1
Staphylococcus simulans [3] = assay: Antibacterial activity against Staphylococcus simulans 22 assessed as inhibition of bacterial growth incubated for 16 hrs in presence of lipid I by broth microdilution assay; format: functional, organism-based; how it was run: as §1
Staphylococcus simulans [4] = assay: Antibacterial activity against Staphylococcus simulans 22 assessed as inhibition of bacterial growth incubated for 16 hrs in presence of UDP-MurNAc-pp by broth microdilution assay; format: functional, organism-based; how it was run: as §1
Staphylococcus simulans [5] = assay: Antibacterial activity against Staphylococcus simulans 22 assessed as inhibition of bacterial growth incubated for 16 hrs in presence of C55-PP by broth microdilution assay; format: functional, organism-based; how it was run: as §1
Staphylococcus simulans [6] = assay: Antibacterial activity against Staphylococcus simulans 22 assessed as inhibition of bacterial growth incubated for 16 hrs in presence of C15-PP by broth microdilution assay; format: functional, organism-based; how it was run: as §1
Staphylococcus simulans [7] = assay: Antibacterial activity against Staphylococcus simulans 22 assessed as inhibition of bacterial growth incubated for 16 hrs in presence of C15-P by broth microdilution assay; format: functional, organism-based; how it was run: as §1
Staphylococcus simulans [8] = assay: Antibacterial activity against Staphylococcus simulans 22 assessed as inhibition of bacterial growth incubated for 16 hrs in presence of lipid II by broth microdilution assay; format: functional, organism-based; how it was run: as §1
Staphylococcus simulans [9] = assay: Antibacterial activity against Staphylococcus simulans 22 assessed as inhibition of bacterial growth incubated for 16 hrs in presence of 10 mM Ca2+ by broth microdilution assay; format: functional
How it was run: (§2)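 MICs were read in µg/mL against indicator strains S. aureus 29213 and S. simulans 22. The growth medium was supplemented with Ca2+ at 5.0 or 10 mM.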

[10] = Binding affinity to calcium at 60 uM in pH 7.4 buffer by CD spectroscopy
[11] = Binding affinity to undecaprenyl phosphate (C55-P) assessed as reduction in lipid II synthesis at 0.5 to 2 equiv in presence of UDP-GlcNAc, UDPMurNAc-pentapeptide and Micrococcus flavus membrane vesicles and measured after 2 hrs by TLC analysis; conditions: dose 0.5-2 equiv
How it was run: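 C55-P was pre-treated with the antibiotic over a range of concentrations. UDP-GlcNAc, UDP-MurNAc-pentapeptide and M. flavus membrane vesicles containing MraY and MurG were then added, and lipid II formation was monitored.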

Staphylococcus aureus [12] = assay: Induction of UDP-MurNAc-pentapeptide accumulation in Staphylococcus aureus ATCC 29213 at 10 times MIC incubated for 60 mins by HPLC analysis; format: functional
[13] = Binding affinity to lipid II at 0.5 to 2 equiv in Ca2+-containing buffer incubated for 2 hrs by TLC-based binding assay; conditions: dose 0.5-2 equiv
[14] = Binding affinity to undecaprenyl phosphate (C55-P) at 0.5 to 2 equiv in Ca2+-containing buffer incubated for 2 hrs by TLC-based binding assay; conditions: dose 0.5-2 equiv
Staphylococcus aureus [15] = assay: Antibacterial activity against Staphylococcus aureus ATCC 29213 assessed as inhibition of bacterial growth incubated for 16 hrs in presence of 10 mM Ca2+ by broth microdilution assay; format: functional
How it was run: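 MIC, read in µg/mL, was determined in growth medium supplemented with Ca2+ at a final 10 mM. The same strain was also tested at 5 mM Ca2+ to check how calcium level affects the MIC.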

Staphylococcus simulans [16] = assay: Antibacterial activity against Staphylococcus simulans 22 assessed as inhibition of bacterial growth incubated for 16 hrs in presence of 5 mM Ca2+ by broth microdilution assay; format: functional; how it was run: as §2
[17] = Binding affinity to undecaprenyl phosphate (C55-P) in large unilamellar vesicles comprising 1,2-dioleoyl-sn-glycero-3-phosphocholine containing 1.5 mol % C55-P by ITC analysis
How it was run: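 Isothermal titration calorimetry: DOPC vesicles containing 1.5 mol% C55-P were titrated into the antibiotic solution in HEPES buffer with CaCl2. Heat was plotted against molar ratio.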

Staphylococcus aureus [18] = assay: Antibacterial activity against Staphylococcus aureus ATCC 29213 assessed as inhibition of bacterial growth incubated for 16 hrs by broth microdilution assay; format: functional; how it was run: as §2

Structure (SMILES) | Activity (Staphylococcus simulans [1]) | Activity (Staphylococcus simulans [2]) | Activity (Staphylococcus simulans [3]) | Activity (Staphylococcus simulans [4]) | Activity (Staphylococcus simulans [5]) | Activity (Staphylococcus simulans [6]) | Activity (Staphylococcus simulans [7]) | Activity (Staphylococcus simulans [8]) | MIC (Staphylococcus simulans [9]) | Activity [10] | Activity [11] | Activity (Staphylococcus aureus [12]) | Activity [13] | Activity [14] | MIC (Staphylococcus aureus [15]) [µg/mL] | MIC (Staphylococcus simulans [16]) [µg/mL] | Kd [17] [nM] | MIC (Staphylococcus aureus [18]) [µg/mL]
CCCCCCCCCC(=O)N[C@@H](Cc1c[nH]c2ccccc12)C(=O)N[C@H](CC(N)=O)C(=O)N[C@@H](CC(=O)O)C(=O)N[C@H]1CNC(=O)[C@H]2CCCN2C(=O)[C@H]([C@@H](C)CC)NC(=O)[C@@H]([C@@H](C)O)NC(=O)CNC(=O)[C@H](CC(=O)O)NC(=O)[C@@H](C)NC(=O)[C@H](CC(=O)O)NC(=O)CNC(=O)CNC1=O | Active | Active | Active | Active | Active | Active | Active | Active | – | – | – | – | – | – | – | – | – | –
CCCCCCCCCC(=O)N[C@@H](Cc1c[nH]c2ccccc12)C(=O)N[C@H](CC(N)=O)C(=O)N[C@@H](CC(=O)O)C(=O)N[C@H]1CNC(=O)[C@@H](CC(=O)c2ccccc2N)NC(=O)[C@H](CCC(=O)O)NC(=O)[C@@H](CO)NC(=O)CNC(=O)[C@H](CC(=O)O)NC(=O)[C@@H](C)NC(=O)[C@H](CC(=O)O)NC(=O)[C@H](CCCN)NC(=O)CNC1=O | Active | Active | Active | Active | Active | Active | Active | Active | – | – | – | – | – | – | – | – | – | –
CCCCCCCCCC(=O)N[C@@H](Cc1c[nH]c2ccccc12)C(=O)N[C@H](CC(N)=O)C(=O)N[C@@H](CC(=O)O)C(=O)N[C@H]1CNC(=O)[C@H]2CCCN2C(=O)[C@H]([C@@H](C)CC)NC(=O)[C@@H]([C@@H](C)O)NC(=O)CNC(=O)[C@H](CC(=O)O)NC(=O)[C@@H](C)NC(=O)[C@H](CC(=O)O)NC(=O)CNC(=O)[C@H]2CCCCN2C1=O | Active | Active | Active | Active | Active | Active | Active | Active | inactive | Active | – | – | – | – | – | – | – | –
CCCCCCCCCC(=O)N[C@@H](Cc1c[nH]c2ccccc12)C(=O)N[C@H](CC(N)=O)C(=O)N[C@@H](CC(=O)O)C(=O)N[C@H]1CNC(=O)[C@@H](CC(=O)c2ccccc2N)NC(=O)[C@H](CCC(=O)O)NC(=O)[C@@H](CO)NC(=O)CNC(=O)[C@H](CC(=O)O)NC(=O)[C@@H](C)NC(=O)[C@H](CC(=O)O)NC(=O)[C@H](CCCN)NC(=O)[C@H]2CCCCN2C1=O | Active | Active | Active | Active | Active | Active | Active | Active | – | – | – | – | – | – | – | – | – | –
CCCCCCCCCC(=O)N[C@@H](Cc1c[nH]c2ccccc12)C(=O)N[C@H](CC(N)=O)C(=O)N[C@@H](CC(=O)O)C(=O)N[C@H]1CNC(=O)[C@H]2CCCN2C(=O)[C@H](CCC(=O)O)NC(=O)[C@@H](CO)NC(=O)CNC(=O)[C@H](CC(=O)O)NC(=O)[C@@H](C)NC(=O)[C@H](CC(=O)O)NC(=O)[C@H](CCCN)NC(=O)[C@H]2CCCCN2C1=O | Active | Active | Active | Active | Active | Active | Active | Active | inactive | Active | – | – | – | – | – | – | – | –
CCCCCCCCCC(=O)N[C@@H](Cc1c[nH]c2ccccc12)C(=O)N[C@@H](CC(N)=O)C(=O)N[C@@H](CC(=O)O)C(=O)N[C@@H]1C(=O)NCC(=O)N[C@@H](CCCN)C(=O)N[C@H](CC(=O)O)C(=O)N[C@H](C)C(=O)N[C@@H](CC(=O)O)C(=O)NCC(=O)N[C@H](CO)C(=O)N[C@@H]([C@@H](C)CC(=O)O)C(=O)N[C@@H](CC(=O)c2ccccc2N)C(=O)O[C@@H]1C | Active | Active | Active | Active | Active | Active | Active | Active | – | – | inactive | inactive | inactive | inactive | – | – | – | –
CCCCCCCCCC(=O)N[C@@H](Cc1c[nH]c2ccccc12)C(=O)N[C@H](CC(N)=O)C(=O)N[C@@H](CC(=O)O)C(=O)N[C@H]1CNC(=O)[C@@H](Cc2c[nH]c3ccccc23)NC(=O)[C@H](CCC(=O)O)NC(=O)[C@@H](CO)NC(=O)CNC(=O)[C@H](CC(=O)O)NC(=O)[C@@H](C)NC(=O)[C@H](CC(=O)O)NC(=O)[C@H](CCCN)NC(=O)CNC1=O | Active | Active | Active | Active | Active | Active | Active | Active | – | – | – | – | – | – | – | – | – | –
CC[C@H](C)[C@@H]1NC(=O)[C@@H]([C@@H](C)O)NC(=O)CNC(=O)[C@H](CC(=O)O)NC(=O)CNC(=O)[C@H](CC(=O)O)NC(=O)CNC(=O)[C@H]2CCCCN2C(=O)[C@@H](NC(=O)[C@H](CC(=O)O)NC(=O)/C=C/CCCCCCCCCC(C)C)CNC(=O)[C@@H]2CCCN2C1=O ({Tetradecenoyl(2E,13-Me)}-D[Dap][dPip]GDGDG[d(aThr)]IP; lactam 2-C) | – | inactive | – | – | inactive | Active | inactive | – | ≤ 1 µg/mL | – | Dose-dependent effect | Active | inactive | Active | 2 | 4 | 7.3 | 4 (≈ 3.21 µM)
CN[C@H](CC(C)C)C(=O)N[C@H]1C(=O)N[C@@H](CC(N)=O)C(=O)N[C@H]2C(=O)N[C@H]3C(=O)N[C@H](C(=O)N[C@H](C(=O)O)c4cc(O)cc(O)c4-c4cc3ccc4O)[C@H](O)c3ccc(c(Cl)c3)Oc3cc2cc(c3O[C@@H]2O[C@H](CO)[C@@H](O)[C@H](O)[C@H]2O[C@H]2C[C@](C)(N)[C@H](O)[C@H](C)O2)Oc2ccc(cc2Cl)[C@H]1O | – | – | inactive | inactive | – | – | – | inactive | – | – | – | – | – | – | – | – | – | –
CCCCCCCCCC(=O)N[C@@H](Cc1c[nH]c2ccccc12)C(=O)N[C@H](CC(N)=O)C(=O)N[C@@H](CC(=O)O)C(=O)N[C@H]1CNC(=O)[C@@H](Cc2c[nH]c3ccccc23)NC(=O)[C@H](CCC(=O)O)NC(=O)[C@@H](CO)NC(=O)CNC(=O)[C@H](CC(=O)O)NC(=O)[C@@H](C)NC(=O)[C@H](CC(=O)O)NC(=O)[C@H](CCCN)NC(=O)[C@H]2CCCCN2C1=O | Active | Active | Active | Active | Active | Active | Active | Active | – | – | – | – | – | – | – | – | – | –
CCCCCCCCCC(=O)N[C@@H](Cc1c[nH]c2ccccc12)C(=O)N[C@H](CC(N)=O)C(=O)N[C@@H](CC(=O)O)C(=O)N[C@@H]1C(=O)NCC(=O)N[C@@H](CCCN)C(=O)N[C@@H](CC(=O)O)C(=O)N[C@H](C)C(=O)N[C@@H](CC(=O)O)C(=O)NCC(=O)N[C@H](CO)C(=O)N[C@@H]([C@@H](C)CC(=O)O)C(=O)N[C@@H](CC(=O)c2ccccc2N)C(=O)O[C@@H]1C | – | – | – | – | – | – | – | – | ≤ 0.031 µg/mL | – | – | – | – | – | 0.125 | 0.031 | – | 0.25 (≈ 0.154 µM)
